Measurements from the EternaBench riboswitch data.

Test system: MS2 coat protein
Assay: apparent Kd, MS2 coat protein; higher = weaker binding; RNA-MaP array; FMN 200 µM where present
Procedure, shortened: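 Designs were transcribed by stalled E. coli RNA polymerase on Illumina sequencing-chip clusters. They were titrated with SNAP-549-labelled MS2 coat protein from 0.7 or 1.5 nM, doubling to 3 µM, in 100 mM Tris-HCl pH 7.5, 80 mM KCl, 4 mM MgCl2, BSA, DTT, yeast tRNA and Tween-20, without and then with constant ligand. The apparent Kd is the median of filtered per-cluster fits after normalisation of green signal to red-channel RNA signal and control-cluster median Fmax.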

[1] = designed as: OFF switch for flavin mononucleotide, no ligand
[2] = ligand present: flavin mononucleotide, designed as: OFF switch for flavin mononucleotide
[3] = designed as: ON switch for flavin mononucleotide, no ligand
[4] = ligand present: flavin mononucleotide, designed as: ON switch for flavin mononucleotide

Sequence	apparent Kd [1]	apparent Kd [2]	apparent Kd [3]	apparent Kd [4]
AUAUUAAUAUAGGAUAUCGAAUUUAUUAAUUAUCGAGAAGGAUAAACAUGAGGAUCACCCAUGUGGUAUCAUGG	181 nM	225 nM	–	–
AUAUUGUGAGGAUAUGAACUUAGAAUCGAAAGAUACUAAGUUCAGAAGGCACAUGAGGAUCACCCAUGUUUCUC	86 nM	875 nM	–	–
AUAUUGUGAGGAUAUGAACUUAGUAUCGAAAGAUACUAAGAUCAGAAGGCACAUGAGGAUCACCCAUGUUUCUC	77.5 nM	402 nM	–	–
AUCAGCUCGUCAGGAUAUACGCCACUGCGUCAGCAGUGUGGUAAGAUCACAUGAGGAUCACCCAUGUAGAAGGGACGAGCUGAU	10.9 nM	147 nM	–	–
AUCAGCUCGUCAGGAUAUACGUCAAUGCGUCAGCAGUGUGGUAAGAUCACAUGAGGAUCACCCAUGUAGAAGGGACGAGCUGAU	125 nM	572 nM	–	–
AUCAGCUCGUCAGGAUAUACGUCACCGCGUCAGCAGUGUGGUAAGAUCACAUGAGGAUCACCCAUGUAGAAGGGACGAGCUGAU	13.6 nM	237 nM	–	–
AUCAGCUCGUCAGGAUAUACGUCACUACGUCAGCAGUGUGGUAAGAUCACAUGAGGAUCACCCAUGUAGAAGGGACGAGCUGAU	21.4 nM	201 nM	–	–
AUCAGCUCGUCAGGAUAUACGUCACUGCGUCAGCAGUGUGGUAAGAUCACAUGAGGAUCACCCAUGUAGAAGGGCCGAGCUGAU	12.2 nM	184 nM	–	–
AUCAGCUCGUCAGGAUAUACGUCACUGCGUCAGCAGUGUGGUAAGUUCACAUGAGGAUCACCCAUGUAGAAGGGACGAGCUGAU	4.98 nM	7.14 nM	–	–
AUCAGCUCGUCAGGAUAUACGUCACUGCGUCUGCAGUGUGGUAAGAUCACAUGAGGAUCACCCAUGUAGAAGGGACGAGCUGAU	14.1 nM	254 nM	–	–
AUCAGCUUGACAGGAUAUACAUCACUGCGAAAGCAGUGUAUCUUAAUAACAUGAGGAUCACCCAUGUAGAAGGGUCGAGCUGAU	18.4 nM	32.6 nM	–	–
AUCAUGUAAGGAUAUCUUACAUGUAUCGAAAGAUACAGUUAAGAGAAGGUACAUGAGGAUCACCCAUGUAUAAC	29 nM	45.5 nM	–	–
AUCAUGUCAGGAUAUCGUGCAGCUACCGAAAGGUAGCUGCACGAGAAGGGACAUGAGGAUCACCCAUGUAUGAA	221 nM	117 nM	–	–
AUCCGGCGUGUAGGAUAUGGAAAAGAUAAGGAUCCAGAAGGACAUGAGGAUCACCCAUGUACAUGUAAACAGUCAUCACCGGAA	35.3 nM	50.9 nM	–	–
AUCCGGCGUGUAGGAUAUGGAAACGAUUAGGAUCCAGAAGGACAUGAGGAUCACCCAUGUACAUGUAAACAGUCAUCACCGGAA	14.5 nM	52.2 nM	–	–
AUCCGGCGUGUAGGAUAUGGAACCGAUUAGGAUCCAGAAGGACAUGAGGAUCACCCAUGUACAUGUAAACAGUCAUCACCGGAA	10.9 nM	65.3 nM	–	–
AUCCGUCGUGUGAGGAUAUAAGAGUUCAAGGUUGUUUAGAAGGUACAUGAGGAUCACCCAUGUCACCCUGAUUG	14.9 nM	14.9 nM	–	–
AUCCUACAUGAGGAUCACCCAUGUGACGCCUCGAUAGGAUAUGCGUGUGCCUUGGCGCAUGCAGAAGGAUUGUAGC	–	–	43.6 nM	237 nM
AUCGGCUGGCAGAAGGGCUAUGUGAUCCGGUUUUACAUGAGGAUCACCCAUGUAGCCUCGCGCUAGCAGGAUAUGCAACGGCUG	–	–	175 nM	40.4 nM
AUCGUGCAGCUUUGCUGUACGCGUACAUGAGGAUCACCCAUGUAGGAUAUGGUACGCUUUGCGUGCUAGAAGGAUAUGGAGAGG	16.9 nM	21.1 nM	–	–
AUCUCGUCAGGAUAUGACUACAUAAAAAAUAAAAAAUGUAGUCAGAAGGGACAUGAGGAUCACCCAUGUACCAA	19.1 nM	18.4 nM	–	–
AUCUUGCGAGGAUAUACUUACUUUUUUUCAUUUGGUUGCGAACAUGAGGAUCACCCAUGUAGAAGGUGCAUAAC	27.6 nM	23.6 nM	–	–
AUCUUUAACAUAGGAUAUAGUAUGAAGGUUUAUUUAGAAGGAUGUCACAUGAGGAUCACCCAUGUAAUAGGAUUACCCAUGUAU	29.8 nM	21.9 nM	–	–
AUCUUUAACAUAGGAUAUAGUAUGAUGGUUUAAUUAGAAGGAUGUCACAUGAGGAUCACCCAUGUAAUAGGAUUACCCAUGUAU	20.2 nM	15.7 nM	–	–
AUCUUUAAGGUAGGAUAUAGUAUGAUGGUUUAAUUAGAAGGAUCUCACAUGAGGAUCACCCAUGUAAUAGGAUUACCCAUGUAU	54 nM	43.6 nM	–	–
AUGAGCCGAGGAGGAUAUGACGGGUGCUAAAUCACAUGAGGAUCACCCAUGUCAGAAGGCCUCGCCAUAUUUGAUGCUUUAGAG	201 nM	9.55 nM	–	–
AUGAGUGUAAUGAUAGAGCCACUGCAGGAUAUCACAUGAGGAUCACCCAUGUGUCAGCCUCGGAGUGAGAAGGGCGGUUUCUUA	5.65 nM	9.7 nM	–	–
AUGAUACAUGAGGAUCACCCAUGUCACCUCACACGAGGAUAUCUGAAUCGAUUAGAUUACGGAGAAGGCGUGGAAA	–	–	66.8 nM	20.8 nM

Sequence	apparent Kd [1]	apparent Kd [2]	apparent Kd [3]	apparent Kd [4]
AUGCCGUGCAGAGCGCGACGGCGAACAUGAGGAUCACCCAUGUAGGAUAUACUACACAAAGUGUAGUAGAAGGACGUGCAACAC	25.5 nM	34.7 nM	–	–
AUGCCGUGCAGAGCGCGACGGCGAACAUGAGGAUCACCCAUGUAGGAUAUACUACACAAAGUGUAGUAGAAGGACGUGCGGCAC	20.9 nM	30.8 nM	–	–
AUGCGGUCAGGAUAUGCAUGGCGGGACUUGCGUCGUGGCGUGGAGAAGGGACAUGAGGAUCACCCAUGUGGAGG	108 nM	87 nM	–	–
AUGCUAGUGUGAGGAUAUCAACAUGAGGAUCACCCAUGUUGGAAGUACACGACAUGCGGUACAUCUGAGAAGGUACAUUAGCAU	29.1 nM	52 nM	–	–
AUGCUUAUCGAAGGAUAUGGUUACAUGAGGAUCACCCAUGUUAUGCUUGGUUACUUGUUUAGUUUCCAGAAGGUCGAUUAGUUG	71 nM	172 nM	–	–
AUGCUUUAUGUAGGAUAUGCAUACGGUACGUAUGCAGAAGGACAUGAGGAUCACCCAUGUAAAUUAUUAUUACAUAUCAUACAU	–	44 nM	–	–
AUGGAUACCACAGGAUAUAGCUAGCAUAGCUAGCUAGAAGGGUGGUCCAUCCUAUGUAAAUACAUGAGGAUCACCCAUGUGUCC	–	–	403 nM	207 nM
AUGGUACAUGAGGAUCACCCAUGUUAGGAUAUCGCGUGAGGUAAAACUUACACACACACGAGAAGGGACGACAU	65.2 nM	46.7 nM	–	–
AUGGUACAUGAGGAUCACCCAUGUUAGGAUAUCGCGUGAUCUAAAACUAAGAGACACACGAGAAGGGACGACAU	176 nM	104 nM	–	–
AUGGUUGUCGUAGGAUAUGUAGGAUAUUCCUACAUGAGGAUCACCCAUGUUCGCAUGGAAGAAGGACAGAAGGACGAUGACCAU	–	–	1150 nM	9.7 nM
AUGUACCUAGGAUAUACAUGAGGAUCACCCAUGUUAACUUUGCAAUCAAGUUAAUAUUGUAGAAGGAGGUGAAA	61.5 nM	107 nM	–	–
AUGUAGUAAGGAUAUAGAAAGAAGGAGUAAGAUAGAGAGUUCUAGAAGGUACAUGAGGAUCACCCAUGUUGGAG	29 nM	26.4 nM	–	–
AUGUGGUGCGUAGGAUAUCAUUAAAGAAAACCCUGAGAAGGACGUGAGGACAUGAGGAUCACCCAUGUGGAUCACCCAUGUCAU	320 nM	285 nM	–	–
AUGUUGAGCAGUGUAUUAAUAAAACAUGAGGAUCACCCAUGUAGAAGGCACGAGCUGAUCGCUCGUGAGGAUAUACAUCACUGC	5.15 nM	5.9 nM	–	–
AUUAAACAUGAGGAUCACCCAUGUCAACAAAGUCGAGGAUAUGGGCAAAUAAAAUAAGUACCAGAAGGCGAAUAAU	–	–	113 nM	24.2 nM
AUUAAACAUGAGGAUCACCCAUGUCAACAAAGUCGAGGAUAUGGGCAUAUUAUCUUAUAACCAGAAGGCGAAUAAU	–	–	222 nM	37 nM
AUUAACUACAUAGGAUAUUGAUACAUGAGGAUCACCCAUGUCACCCAUGUUUAUUUAUCAAUUGACAAGAAGGAUGUGGUUACA	–	–	69.8 nM	46.5 nM
AUUAAUUAAUUAAUACAUGAGGAUCACCCAUGUAAUAAGAUCAAGGAUAUCAGCUCGAUUAGAGCUGAGAAGGUGAUCACAUGU	–	–	772 nM	223 nM
AUUAUAAUUGAAGGAUAUCUAUAUCCAACAUGAGGAUCACCCAUGUUGAGGAUCACCCAUGUAAAGGAGAAGGUUAAUUAUAAU	–	–	–	24.6 nM
AUUAUAUAGAAAGGAUAUUGAUUAUUAUUUUAACAUGAGGAUCACCCAUGUAGCCUUAUGUAUAACAAGAAGGUUCAUUUAUUA	75.9 nM	89.5 nM	–	–
AUUAUAUAGACAGGAUAUAGAAUAUUAUUUUAACAUGAGGAUCACCCAUGUAACCUUAUGUGUAGCUAGAAGGGUCAUUUAUUA	89.9 nM	162 nM	–	–
AUUAUGAAGCAGUUAUAACUCUAAACAUGAGGAUCACCCAUGUAGGAUAUCAGCACGAUAAGUGCUGAGAAGGACAUCUGCUUC	15.3 nM	18.4 nM	–	–
AUUAUGAAUGCAGGAUAUGAUUAACAUGAGGAUCACCCAUGUGGUGUUGUGAGUAAGGAGAGUGAUCAGAAGGGCAUUUUUUUU	–	–	593 nM	585 nM
AUUAUUAAGGUAGGAUAUAGUAAAAUAAUUUAAUUAGAAGGAUCUCACAUGAGGAUCACCCAUGUAAGAGGAUCACCCAUGUAU	10.8 nM	9.53 nM	–	–
AUUAUUAAGUUAGGAUAUAGUAAAAUGAUUUAGUUAGAAGGAGCUCACAUGAGGAUCACCCAUGUAAGAGGAUCACCCAUGUAU	23.8 nM	15.6 nM	–	–
AUUAUUUACAUAGGAUAUUGUUACAUGAGGAUCACCCAUGUUAUUUGGGAAUUAGGAAUAUUUUACAAGAAGGAUGUUGUUACA	–	–	87.4 nM	67 nM
AUUAUUUAGUGAGGAUAUACAGAUAAAGAGAUUGUAGAAGGCACUUUCCUCAGGACAUGAGGAUCACCCAUGUGUUAAUAAGAU	72.5 nM	267 nM	–	–
